According to ChEMBL document CHEMBL1158389, “Highly twisted adamantyl arotinoids: synthesis, antiproliferative effects and RXR transactivation profiles” (Eur J Med Chem, 2009):
Activity calls are given as the source filed them. The calls are words filed in the database; no cut-off is given here.

Key:
[1] = biological target: T1, Retinoic acid receptor beta (Homo sapiens) (UniProt P10826); test: Inhibition of transactivation activity of Gal4-LBD fused human RARbeta (169 to 448) transfected in atRA-stimulated african green monkey CV1 cells at 4 uM after 6 hrs by Dual-light chemiluminescent assay; format: cell-based; conditions: CV-1
T1 sequence (whole entry): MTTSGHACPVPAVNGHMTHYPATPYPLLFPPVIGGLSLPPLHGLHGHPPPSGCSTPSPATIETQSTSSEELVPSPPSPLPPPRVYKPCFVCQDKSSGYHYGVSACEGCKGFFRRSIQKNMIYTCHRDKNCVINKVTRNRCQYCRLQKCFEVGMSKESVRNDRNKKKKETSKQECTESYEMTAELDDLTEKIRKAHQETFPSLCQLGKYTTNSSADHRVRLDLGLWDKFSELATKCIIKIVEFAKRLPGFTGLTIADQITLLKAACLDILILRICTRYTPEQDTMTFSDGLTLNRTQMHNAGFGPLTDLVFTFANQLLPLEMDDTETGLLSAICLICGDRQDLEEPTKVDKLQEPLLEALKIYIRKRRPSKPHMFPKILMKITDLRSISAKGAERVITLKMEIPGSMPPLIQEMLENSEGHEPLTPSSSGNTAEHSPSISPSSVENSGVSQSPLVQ
Outline: (§1)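 Gal4 DBD (1–147) was fused to hRARα (156–462) or hRARβ (169–448) LBD. CV-1 cells (20,000/well) were co-transfected with 10 ng Gal4-LBD, 100 ng UAS-luciferase and 25 ng β-gal vector. After 16 h the medium was replaced with medium containing 5% charcoal-treated FBS. Cells got atRA plus test compound at 10-, 40- or 200-fold excess (0.2, 0.8, 4 μM) for 6 h. Luciferase and β-galactosidase were read by chemiluminescence.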

[2] = system: A549; test: Antiproliferative activity against human A549 cells at 4 uM after 72 hrs by MTT assay; format: functional; conditions: A549, 72 h
Outline: (§2)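 Epithelial cancer lines came from ATCC and were seeded the day before in complete medium: PC-3, SkOV3 and A549 at 3,000/well; MiaPaCa-2 and BxPC-3 at 4,000; T-47D and MDA-MB-468 at 5,000. Medium was switched to 0.5% FBS just before exposure to 4 μM. Read-out was MTT (4 h, 37 °C), SDS/HCl solubilisation, A595 minus cell-free blank. Growth inhibition was taken versus DMSO (≤0.1% v/v) controls, ≥2 experiments in triplicate.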

[3] = system: PC-3; test: Antiproliferative activity against human PC3 cells at 4 uM after 48 hrs by MTT assay; format: functional; conditions: PC-3, 48 h; outline: as §2
[4] = biological target: T2, Retinoic acid receptor gamma (Homo sapiens) (UniProt P13631); test: Inhibition of transactivation activity of Gal4-LBD fused human RARgamma (178 to 454) transfected in atRA-stimulated african green monkey CV1 cells at 4 uM after 20 hrs by Dual-light chemiluminescent assay; conditions: CV-1
T2 sequence (whole entry): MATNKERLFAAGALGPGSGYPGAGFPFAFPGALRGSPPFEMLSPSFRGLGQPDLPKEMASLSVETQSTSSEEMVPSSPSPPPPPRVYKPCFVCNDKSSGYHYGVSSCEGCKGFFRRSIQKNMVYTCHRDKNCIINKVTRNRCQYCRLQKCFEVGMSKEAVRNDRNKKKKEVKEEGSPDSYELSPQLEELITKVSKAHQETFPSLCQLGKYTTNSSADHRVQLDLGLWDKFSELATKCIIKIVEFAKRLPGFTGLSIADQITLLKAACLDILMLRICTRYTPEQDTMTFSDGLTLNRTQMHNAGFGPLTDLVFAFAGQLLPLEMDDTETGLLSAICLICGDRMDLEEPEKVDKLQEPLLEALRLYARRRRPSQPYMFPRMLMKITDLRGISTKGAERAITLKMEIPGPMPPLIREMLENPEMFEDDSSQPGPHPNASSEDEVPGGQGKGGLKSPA

[5] = system: MDA-MB-468; test: Antiproliferative activity against human MDA-MB-468 cells at 4 uM after 48 hrs by MTT assay; format: functional; conditions: MDA-MB-468, 48 h; outline: as §2
[6] = biological target: T3, Retinoic acid receptor alpha (Homo sapiens) (UniProt P10276); test: Inhibition of transactivation activity of Gal4-LBD fused human RARalpha (156 to 454) transfected in atRA-stimulated african green monkey CV1 cells at 4 uM after 6 hrs by Dual-light chemiluminescent assay; format: cell-based; conditions: CV-1; outline: as §1
T3 sequence (whole entry): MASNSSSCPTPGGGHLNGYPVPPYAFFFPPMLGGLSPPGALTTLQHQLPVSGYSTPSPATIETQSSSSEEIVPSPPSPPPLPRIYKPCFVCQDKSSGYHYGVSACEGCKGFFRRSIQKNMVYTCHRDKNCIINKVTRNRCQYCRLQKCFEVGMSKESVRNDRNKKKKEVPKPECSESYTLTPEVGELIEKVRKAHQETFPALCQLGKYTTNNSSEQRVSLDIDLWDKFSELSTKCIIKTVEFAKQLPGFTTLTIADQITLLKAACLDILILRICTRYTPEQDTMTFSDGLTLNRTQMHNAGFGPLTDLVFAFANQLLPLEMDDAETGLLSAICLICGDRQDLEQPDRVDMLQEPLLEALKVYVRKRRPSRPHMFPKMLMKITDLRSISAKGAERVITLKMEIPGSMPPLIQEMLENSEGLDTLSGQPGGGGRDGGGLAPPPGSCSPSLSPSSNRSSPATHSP

[7] = biological target: T4, Retinoic acid receptor RXR-alpha (Mus musculus, UniProt P28700); test: Transactivation of Gal4-LBD fused mouse RXRalpha (218 to 467) transfected in african green monkey CV1 cells assessed as luciferase activity at after 6 hrs by Dual-light chemiluminescent assay; format: cell-based, CV-1
T4 sequence (P28700 whole entry): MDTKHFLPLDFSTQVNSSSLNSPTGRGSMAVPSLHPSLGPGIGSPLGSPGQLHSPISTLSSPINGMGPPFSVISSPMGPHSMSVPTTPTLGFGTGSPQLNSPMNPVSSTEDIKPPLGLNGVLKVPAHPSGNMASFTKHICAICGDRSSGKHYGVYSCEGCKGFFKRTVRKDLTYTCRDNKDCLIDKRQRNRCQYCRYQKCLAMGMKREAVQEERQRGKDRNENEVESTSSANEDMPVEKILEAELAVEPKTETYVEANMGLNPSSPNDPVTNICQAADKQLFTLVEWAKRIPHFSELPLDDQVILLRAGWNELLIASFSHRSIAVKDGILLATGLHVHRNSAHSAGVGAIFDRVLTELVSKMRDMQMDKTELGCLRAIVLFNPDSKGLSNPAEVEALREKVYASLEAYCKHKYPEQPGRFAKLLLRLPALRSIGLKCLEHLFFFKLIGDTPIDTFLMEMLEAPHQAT

[8] = biological target: T3, Retinoic acid receptor alpha (Homo sapiens); test: Inhibition of transactivation activity of Gal4-LBD fused human RARalpha (156 to 454) transfected in atRA-stimulated african green monkey CV1 cells at 0.2 uM after 6 hrs by Dual-light chemiluminescent assay; format: cell-based; conditions: CV-1, 0.2 uM; outline: as §1

Activity [1]	Activity [4]	inhibition [6]	EC50 [7]	inhibition [8]	SMILES	inhibition at 4 µM [2]	inhibition at 4 µM [3]	inhibition at 4 µM [5]
inactive	inactive	27%	667 nM	inactive	COCCOCOc1cc(C)c(-c2ccc3cc(C(=O)O)ccc3c2Cl)cc1C12CC3CC(CC(C3)C1)C2	88.1%	97.6%	49.9%
inactive	inactive	43.7%	1140 nM	inactive	COCCOCOc1cc(C)c(-c2ccc(CC(=O)O)cc2Cl)cc1C12CC3CC(CC(C3)C1)C2	7.9%	52.2%	25.3%
